Screening results as filed in PubChem BioAssay.
Only some compounds are listed: those with a hit (about 3.6% of all), similar ones and a draw of the others.
RAM inhibit = inhibitors of the yeast RAM network, primary screen, dse1pr::URA3 reporter, 5-FOA selection; S. cerevisiae dse1pr::URA3 reporter, 5-FOA growth OD615, 2 d; analog-sensitive cbk1-as2 kinase mutant strain; inhibition, % at 50 µM; hit rate 1.8% among 190,000; AID 868, 2007;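 active means inhibition above a set limit, 3 SD over mean compound inhibition, cut at about 8.4% in these data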;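 further: 0% = DMSO-only wells with no growth and 100% = 10 µM 1-NA-PP1 full growth; inhibition rescues growth on 5-FOA so higher OD means more RAM inhibition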
Measles CPE = compounds protecting cells from measles virus cytopathic effect, primary screen, measles RdRp inhibitor project, single point, MLSMR library, absorbance; Measles virus-infected cells, CPE protection; protection (pct of control), % at 4 µM; hit rate 1.5% among 140,000; in the data active means protection mostly above about 24%, no sharp cut-off; inactive means mostly below about 26%
BB579 growth dn = growth inhibitors of yeast BB579 in restrictive medium, primary screen, yeast lifespan-shortening project, S. cerevisiae; OD615, 48 h; inhibition, % at 10 µM; hit rate 0.51% among 140,000; AID 804, 2007;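 active means inhibition above a set limit, 3 SD over the mean compound inhibition, cut at about 44% in these data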
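controls = amphotericin B 10 µg/mL, positive | assay system = DeaD yeast strain BB579 | schedule = 48 h compound exposure at 30 °C after 4 h preincubation | detection = OD615 turbidity measurement | medium = restrictive CSMM-D medium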
Yeast life ext = compounds extending yeast replicative lifespan, primary screen, S. cerevisiae, OD615 | S. cerevisiae growth with nicotinamide; deaD strain in restrictive glucose medium | inhibition of the nicotinamide effect, % at 10 µM | hit rate 0.68% among 130,000 | AID 775, 2007;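 active means inhibition above a set limit, placed 3 SD over the median of all compounds, cut at about 26% in these data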;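 further: 0% = nicotinamide-treated wells and 100% = cells grown without nicotinamide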
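Assay system: DeaD-strain S. cerevisiae. Medium: CSMM-D glucose medium, restrictive. Reagent: nicotinamide, 1.5 mM, co-present with compound. Compound: 10 µM single point, 0.25% DMSO. Schedule: culture preincubation 4 h, compound exposure 48 h, both 30 °C. Detection: absorbance at 615 nm.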
Numbers without * were called inactive; . = no result given.

SMILES	RAM inhibit	Measles CPE	BB579 growth dn	Yeast life ext
Cc1ccc(CSCc2nc3ccccc3[nH]2)cc1	0	.	.	.
Cc1cc(-c2ccccc2)nc(Oc2cccc(C(F)(F)F)c2)c1S(C)(=O)=O	5	4	-11	-5
NC(=O)c1ccc(N=Cc2ccc([N+](=O)[O-])s2)cc1	-1	8	100*	-11
Cc1ccccc1/C(N)=N/OC(=O)c1cccs1	-1	12	-10	-8
CCOC(=O)NS(=O)(=O)c1ccc(CCNC(=O)c2cc(C)on2)cc1	3	5	8	7
N#Cc1cc2c(nc1SCc1ccc(Cl)cc1)CCCC2	8.7*	14	-33	.
COc1ccc(OC)c(-n2nnnc2SCC(=O)Nc2ccccc2N2CCOCC2)c1	4	.	.	.
CCCCn1c(SCC(=O)NC2CCS(=O)(=O)C2)nc2cc(S(N)(=O)=O)ccc21 (configuration not stated)	1	.	.	.
O=C(CCN1Cc2ccccc2C1)c1ccc2c(c1)OCCO2	-1	17	-57	37
CCOc1ccc(Cc2c(Cl)nc(SC)nc2OC)cc1	9.4*	19	4	-8
CC(C)NS(=O)(=O)c1ccc(CCC(=O)Nc2cc(Cl)ccc2Oc2ccccc2)cc1	8.8*	7	-10	-8
CCOc1cc(S(=O)(=O)Nc2ccccc2CC)ccc1Cl	5	23	-52	13
Cc1cc(C(=O)Cn2nnc3ccccc3c2=O)c(C)n1-c1ccccc1F	1	97*	0	12
CCC(=Nc1ccc(Cc2ccncc2)cc1)c1c(O)n(C)c(=O)n(C)c1=O	-1	7	-24	27*
CC(C)CCNC(=O)Cc1c(C(=O)O)[nH]c2ccc(Cl)cc12	4	46*	-23	-5
COc1ccc(CCNC(=O)CN2CCCc3ccccc32)cc1OC	2	45*	-47	-10
CCCN1C(=O)C2(SC(NC(C)=O)=NN2C(C)=O)c2cc(C)ccc21 (configuration not stated)	0	.	.	.
CCCN(CCC)S(=O)(=O)c1ccc(Cl)c([N+](=O)[O-])c1	0	.	.	.
COc1cccc(CN(C)CC(=O)Nc2ccccc2C(C)C)c1	1	.	.	.
Cc1cccc(-c2noc(CN(C(=O)/C=C/c3ccccc3Cl)C(C)C)n2)c1	11*	10	-53	3
COc1ccc(NC(=O)c2ccc(COCC(F)(F)C(F)F)cc2)cc1OC	6	13	-4	-2
C/C(=N\O)C(=O)NCCCNCCCN(C)C	1	49*	3	-9
CCC(C)c1ccc(NC(=S)Nc2ccc(OC)cc2)cc1 (configuration not stated)	0	9	14	-3
CC(C)(C)c1cc(NC(=O)CSc2nncs2)n(-c2ccccc2)n1	2	6	0	0
N#CCC(=O)N/N=C/c1cc(-c2ccccc2)n(-c2ccc(Cl)cc2)c1-c1ccccc1	5	.	.	.
SMILES	RAM inhibit	Measles CPE	BB579 growth dn	Yeast life ext
CN(C)c1ccc(C(=O)C(O)c2ccccc2)cc1 (configuration not stated)	0	19	-47	.
COc1cc(/C(C)=N/NC(=S)NC(C)C)cc(OC)c1OC	0	12	-10	-3
Cc1ccc(C(=O)Nc2ccccc2Oc2ccccc2)cc1[N+](=O)[O-]	11*	6	-91	-9
COc1ccc(/C=C/CN2CCC(CO)(Cc3ccccc3Cl)CC2)cc1	3	.	.	.
O=C1C2CCCN2C(c2ccco2)N1c1ccc(F)cc1 (configuration not stated)	2	.	.	.
Cn1c(CNc2ccc(Cl)cc2)nnc1SCc1ccccc1	1	2	-27	-1
CSc1nc(N)nc(SCCS(=O)(=O)c2ccc(Cl)cc2)c1C#N	7	78*	-31	-3
CCC(=O)Nc1nc(C)c(Oc2ccccc2)c(=O)[nH]1	-1	16	-28	-7
CCOC(=O)COc1cc2oc(=O)cc(C)c2cc1[N+](=O)[O-]	0	.	.	.
CCOC(=O)c1cc(-c2cccnc2)nn1-c1ccccc1C	1	.	.	.
CCN(CC)S(=O)(=O)c1ccc(C)c(C(=O)Oc2cccc(-c3cnc4ccccc4n3)c2)c1	9.3*	3	-52	-3
CCOC(=O)/C(C#N)=C/c1cc2ccc(C)cc2nc1Cl	3	4	-7	32*
O=C(NCCc1ccccc1)C(NS(=O)(=O)c1cccc2nsnc12)c1ccccc1 (configuration not stated)	1	7	-44	3
CCCOc1ccc(-c2nc(C#N)c(N3CCc4ccccc4C3)o2)cc1	11*	5	-35	-7
C=CCC1(CC=C)CCCN1C(=O)CC1C(=O)NCCN1Cc1cccc(OC)c1OC (configuration not stated)	1	.	.	.
Cc1nn(C)c(C)c1CN(C)S(=O)(=O)c1ccc2ccccc2c1	1	47*	-23	.
Cc1cc(C)n2nc(SCCOc3ccccc3F)nc2n1	1	.	.	.
O=C(CN1CCC(NC(=O)Cc2ccccc2)CC1)Nc1ccccc1Br	1	44	-8	5
COc1ccc(CCn2c(C)nc3c(c(=O)c4ccccc4n3C)c2=O)cc1	0	9	-35	21
O=S(=O)(c1ccccc1)N1CCN(CC(O)COc2ccc3c(c2)CCC3)CC1 (configuration not stated)	0	31*	-37	-11
COCCNC(=O)c1ccc(NC(C)=O)cc1	2	52*	-71	-3
CN(c1ccccc1)S(=O)(=O)c1cccc(C(=O)OCC(=O)NCCCN2CCCC2=O)c1	0	.	.	.
O=c1[nH]c2ccc(Br)cc2c(-c2ccccc2)c1N1CCOCC1	4	56*	-26	-3
COc1ccc2[nH]c(=O)c(CN(Cc3ccco3)Cc3nnnn3Cc3ccccc3)cc2c1	9.7*	10	-28	-7
COc1ccc(S(=O)(=O)N/N=c2\oc3c(OC)cccc3cc2S(=O)(=O)c2ccc(C)cc2)cc1OC	11*	.	.	.
SMILES	RAM inhibit	Measles CPE	BB579 growth dn	Yeast life ext
CC(C)(C)NC(=O)C(c1cccs1)N(CC1CCCO1)C(=O)c1ccc(-c2ccccc2)[nH]1 (configuration not stated)	5	16	-31	-3
CCOc1cc(/C=C2\C(=O)N(c3cccc(C(F)(F)F)c3)C(=O)c3ccccc32)ccc1O	3	5	-25	10
Cc1ccc(S(=O)(=O)c2c(N)n(Cc3ccco3)c3nc4ccccc4nc23)cc1	2	4	-8	2
O=C(NNc1ccc([N+](=O)[O-])cc1)C1CC1c1ccccc1 (configuration not stated)	2	23*	-52	2
COc1ccc(S(=O)(=O)Nc2ccc(CC#N)cc2)cc1	0	38	-7	-14
CCOC(=O)c1cccc(COC(=O)c2cccc(-c3nnc(-c4ccccc4)o3)c2)c1	8.9*	7	-14	0
Cc1ccc(S(=O)(=O)Oc2ccc3c(c2)O/C(=C\c2cccnc2)C3=O)cc1	5	33*	-62	7
CC1CCCC(C)N1C(=O)Cn1c(SCC(=O)NCc2ccc3c(c2)OCO3)nc2ccccc21 (configuration not stated)	8.9*	6	-59	-11
CC(=O)c1ccc(N2CCN(C(=O)CCCc3nc4ccccc4s3)CC2)cc1	9.3*	5	-34	2
COc1ccc(-c2noc(CN3CCN(c4ccccc4)CC3)n2)cc1	1	10	28	-10
Cc1nnc(SCc2cc(=O)[nH]c(/N=C(\N)Nc3ccccc3Sc3ccccc3)n2)s1	9.0*	.	.	.
Cc1ccc(N(CCC(=O)O)S(=O)(=O)c2ccccc2)cc1	1	6	-14	-1
O=C(N/N=C/c1ccc([N+](=O)[O-])s1)c1ccccc1Br	3	7	-38	-10
